This is an account of results in ChEMBL document CHEMBL1275331, “Discovery of a novel 5-HT(3) antagonist/5-HT(1A) agonist 3-amino-5,6,7,8-tetrahydro-2-{4-[4-(quinolin-2-yl)piperazin-1-yl]butyl}quinazolin-4(3H)-one (TZB-30878) as an orally bioavailable agent for irritable bowel syndrome” (J Med Chem, 2010).

The structures appear in SMILES notation. Some results are limits rather than exact numbers.

The target in data set [1] is Histamine H2 receptor (Homo sapiens, UniProt P25021). The data set is described as follows: Displacement of [125I]APT from human recombinant histamine H2 receptor. (Displacement assays read how much labelled ligand stays bound in the presence of the test substance.)
Histamine H2 receptor, sequence (P25021 whole entry): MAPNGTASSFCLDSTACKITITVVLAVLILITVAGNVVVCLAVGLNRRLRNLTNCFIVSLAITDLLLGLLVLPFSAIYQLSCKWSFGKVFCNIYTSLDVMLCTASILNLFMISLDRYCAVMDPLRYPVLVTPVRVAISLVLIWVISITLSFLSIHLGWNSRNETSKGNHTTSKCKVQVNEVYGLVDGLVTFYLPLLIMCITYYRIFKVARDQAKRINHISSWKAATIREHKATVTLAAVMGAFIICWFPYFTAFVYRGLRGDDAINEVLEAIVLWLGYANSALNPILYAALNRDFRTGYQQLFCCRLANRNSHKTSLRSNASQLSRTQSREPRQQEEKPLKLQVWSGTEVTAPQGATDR
Data set [2] addresses D(2) dopamine receptor (Homo sapiens, UniProt P14416). The experiment in a line: Displacement of [3H]spiperone from human recombinant dopamine D2 receptor.
Data set [3] can be described thus: Drug level in Sprague-Dawley rat brain at 3 mg/kg, po after 4 hrs by HPLC analysis. Type of data set: ADME, organism-based. As to conditions: read-out: Drug uptake. Details: dose 3 mg/kg, route oral. In short, it runs like this: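 Total compound concentration was measured in brain and blood at 2, 4 and 8 h after a single oral 3 mg/kg dose. Brain/blood ratio was also derived. Values are mean ± SD of three rats.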

D(2) dopamine receptor, sequence (P14416 whole entry): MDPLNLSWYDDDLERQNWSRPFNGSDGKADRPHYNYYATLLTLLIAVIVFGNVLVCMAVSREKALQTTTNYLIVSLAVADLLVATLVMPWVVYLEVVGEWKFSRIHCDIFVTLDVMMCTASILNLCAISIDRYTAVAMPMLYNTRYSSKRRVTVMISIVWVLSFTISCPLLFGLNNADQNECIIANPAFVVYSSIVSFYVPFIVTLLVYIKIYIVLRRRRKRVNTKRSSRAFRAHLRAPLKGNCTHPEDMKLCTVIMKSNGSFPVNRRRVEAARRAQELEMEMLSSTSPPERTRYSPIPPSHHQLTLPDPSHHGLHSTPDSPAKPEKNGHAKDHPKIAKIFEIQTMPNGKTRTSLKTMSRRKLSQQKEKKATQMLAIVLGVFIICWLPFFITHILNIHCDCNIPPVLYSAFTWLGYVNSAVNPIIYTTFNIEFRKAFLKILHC

For orientation: IC50 means the concentration that inhibits the measured activity by half. With `Nn1c(CCCCN2CCN(c3ccc4ccccc4n3)CC2)nc2c(c1=O)CCCC2`, the IC50 in data set [1] and in data set [2] was more than 1000 nM throughout. In data set [3], the concentration at 4 h was 70.2 nM.
